Columns and labels:
Details in all cases: stereoisomer not certain
OR10J5 (Homo sapiens) = target: T1, OR10J5 (Homo sapiens) (UniProt Q8NHC4)
T1 sequence (whole entry): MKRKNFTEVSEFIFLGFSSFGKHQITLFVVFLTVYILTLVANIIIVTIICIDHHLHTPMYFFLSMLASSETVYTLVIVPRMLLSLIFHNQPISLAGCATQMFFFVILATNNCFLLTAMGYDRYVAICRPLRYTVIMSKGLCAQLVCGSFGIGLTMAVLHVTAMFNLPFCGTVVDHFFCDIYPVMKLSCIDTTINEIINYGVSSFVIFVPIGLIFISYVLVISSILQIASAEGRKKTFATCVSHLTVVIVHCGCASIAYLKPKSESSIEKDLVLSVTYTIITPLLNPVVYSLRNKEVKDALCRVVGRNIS
How it was run: (§1)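 Each entry records the cell line, G-protein, co-transfected protein and tags used. Methods varied with the source, often transient luciferase assays in mammalian cell lines. A receptor–molecule pair is called responsive (active) if the original authors judged its signal statistically different from baseline and non-responsive (inactive) otherwise.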

OR10G2 (Homo sapiens) = target: T2, OR10G2 (Homo sapiens) (UniProt Q8NGC3)
T2 sequence (whole entry): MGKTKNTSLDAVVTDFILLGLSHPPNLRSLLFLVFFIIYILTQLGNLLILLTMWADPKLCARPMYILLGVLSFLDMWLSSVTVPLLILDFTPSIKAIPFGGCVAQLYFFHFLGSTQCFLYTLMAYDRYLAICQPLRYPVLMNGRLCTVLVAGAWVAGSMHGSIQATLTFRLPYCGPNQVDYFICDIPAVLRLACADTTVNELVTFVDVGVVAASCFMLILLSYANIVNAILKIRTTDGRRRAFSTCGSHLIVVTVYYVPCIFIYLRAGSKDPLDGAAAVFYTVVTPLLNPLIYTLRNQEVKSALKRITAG
How it was run: as §1

OR10G3 (Homo sapiens) = target: T3, OR10G3 (Homo sapiens) (UniProt Q8NGC4)
T3 sequence (whole entry): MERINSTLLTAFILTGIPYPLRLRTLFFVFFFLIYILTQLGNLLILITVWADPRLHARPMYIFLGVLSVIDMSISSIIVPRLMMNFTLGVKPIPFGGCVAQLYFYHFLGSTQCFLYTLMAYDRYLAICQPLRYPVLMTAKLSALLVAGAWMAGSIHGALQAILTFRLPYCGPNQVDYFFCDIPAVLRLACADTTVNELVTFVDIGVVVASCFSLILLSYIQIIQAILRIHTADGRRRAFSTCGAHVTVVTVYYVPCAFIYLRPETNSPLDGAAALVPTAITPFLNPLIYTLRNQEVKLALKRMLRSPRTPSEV
How it was run: as §1

OR10G4 (Homo sapiens) = target: T4, OR10G4 (Homo sapiens) (UniProt Q8NGN3)
T4 sequence (whole entry): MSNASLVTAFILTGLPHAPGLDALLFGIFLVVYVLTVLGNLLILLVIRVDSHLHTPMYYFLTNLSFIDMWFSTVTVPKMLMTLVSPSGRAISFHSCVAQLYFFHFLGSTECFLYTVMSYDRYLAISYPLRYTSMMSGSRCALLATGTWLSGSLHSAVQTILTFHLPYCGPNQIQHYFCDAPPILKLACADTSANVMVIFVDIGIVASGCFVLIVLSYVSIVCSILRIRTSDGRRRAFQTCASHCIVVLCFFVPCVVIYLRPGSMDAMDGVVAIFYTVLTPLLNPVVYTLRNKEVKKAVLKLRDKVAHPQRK
How it was run: as §1

OR10G6 (Homo sapiens) = target: T5, OR10G6 (Homo sapiens) (UniProt Q8NH81)
T5 sequence (whole entry): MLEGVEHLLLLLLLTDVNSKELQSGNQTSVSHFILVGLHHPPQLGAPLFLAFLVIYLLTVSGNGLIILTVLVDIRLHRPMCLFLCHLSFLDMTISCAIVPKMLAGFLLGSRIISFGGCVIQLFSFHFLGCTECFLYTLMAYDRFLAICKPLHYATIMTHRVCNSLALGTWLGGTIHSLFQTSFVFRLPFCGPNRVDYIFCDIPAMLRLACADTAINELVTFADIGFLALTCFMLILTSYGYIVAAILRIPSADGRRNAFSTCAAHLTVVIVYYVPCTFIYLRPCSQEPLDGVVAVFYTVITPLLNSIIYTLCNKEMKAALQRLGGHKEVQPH
How it was run: as §1

OR10G7 (Homo sapiens) = target: T6, OR10G7 (Homo sapiens) (UniProt Q8NGN6)
T6 sequence (whole entry): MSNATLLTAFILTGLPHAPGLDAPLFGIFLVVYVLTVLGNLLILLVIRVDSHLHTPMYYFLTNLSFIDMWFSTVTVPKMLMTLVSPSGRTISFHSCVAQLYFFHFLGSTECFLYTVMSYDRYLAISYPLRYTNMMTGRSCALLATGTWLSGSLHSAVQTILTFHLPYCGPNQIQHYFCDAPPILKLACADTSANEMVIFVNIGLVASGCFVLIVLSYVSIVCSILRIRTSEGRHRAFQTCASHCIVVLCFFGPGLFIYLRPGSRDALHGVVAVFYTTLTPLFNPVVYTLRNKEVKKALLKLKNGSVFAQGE
How it was run: as §1

OR10G8 (Homo sapiens) = target: T7, OR10G8 (Homo sapiens) (UniProt Q8NGN5)
T7 sequence (whole entry): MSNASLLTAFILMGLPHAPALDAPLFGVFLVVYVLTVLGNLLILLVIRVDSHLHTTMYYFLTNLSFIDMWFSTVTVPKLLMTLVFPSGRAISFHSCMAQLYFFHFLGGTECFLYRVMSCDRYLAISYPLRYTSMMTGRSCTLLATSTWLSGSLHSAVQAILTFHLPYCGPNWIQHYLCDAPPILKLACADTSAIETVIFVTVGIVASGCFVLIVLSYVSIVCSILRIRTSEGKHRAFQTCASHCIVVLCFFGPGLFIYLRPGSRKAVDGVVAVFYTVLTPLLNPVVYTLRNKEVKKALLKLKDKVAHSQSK
How it was run: as §1

OR10G9 (Homo sapiens) = target: T8, OR10G9 (Homo sapiens) (UniProt Q8NGN4)
T8 sequence (whole entry): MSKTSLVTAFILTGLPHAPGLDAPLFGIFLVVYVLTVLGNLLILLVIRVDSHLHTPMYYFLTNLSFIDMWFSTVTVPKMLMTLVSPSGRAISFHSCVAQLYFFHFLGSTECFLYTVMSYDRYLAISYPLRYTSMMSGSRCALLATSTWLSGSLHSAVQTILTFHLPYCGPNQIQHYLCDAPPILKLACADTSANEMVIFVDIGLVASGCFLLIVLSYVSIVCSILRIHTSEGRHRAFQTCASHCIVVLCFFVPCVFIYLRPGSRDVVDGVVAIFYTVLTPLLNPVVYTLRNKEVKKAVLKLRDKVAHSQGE
How it was run: as §1

OR10H1 (Homo sapiens) = target: T9, OR10H1 (Homo sapiens) (UniProt Q9Y4A9)
T9 sequence (whole entry): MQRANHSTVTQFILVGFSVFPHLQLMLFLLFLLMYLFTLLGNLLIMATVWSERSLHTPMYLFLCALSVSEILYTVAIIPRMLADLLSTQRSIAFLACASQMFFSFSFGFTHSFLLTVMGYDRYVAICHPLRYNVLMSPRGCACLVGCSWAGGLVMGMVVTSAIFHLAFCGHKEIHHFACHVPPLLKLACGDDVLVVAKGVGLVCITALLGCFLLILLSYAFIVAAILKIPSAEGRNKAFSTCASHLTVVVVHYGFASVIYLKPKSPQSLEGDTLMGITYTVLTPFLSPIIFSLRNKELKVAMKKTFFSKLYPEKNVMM
How it was run: as §1

OR10H2 (Homo sapiens) = target: T10, OR10H2 (Homo sapiens) (UniProt O60403)
T10 sequence (whole entry): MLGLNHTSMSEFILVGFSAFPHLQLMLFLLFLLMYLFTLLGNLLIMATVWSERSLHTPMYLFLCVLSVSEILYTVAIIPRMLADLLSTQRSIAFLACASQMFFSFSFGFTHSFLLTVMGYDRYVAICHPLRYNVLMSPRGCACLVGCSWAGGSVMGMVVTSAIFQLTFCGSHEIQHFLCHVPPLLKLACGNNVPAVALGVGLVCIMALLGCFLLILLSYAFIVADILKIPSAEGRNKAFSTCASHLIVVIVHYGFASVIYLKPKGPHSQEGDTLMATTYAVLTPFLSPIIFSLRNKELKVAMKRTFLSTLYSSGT
How it was run: as §1

OR10H3 (Homo sapiens) = target: T11, OR10H3 (Homo sapiens) (UniProt O60404)
T11 sequence (whole entry): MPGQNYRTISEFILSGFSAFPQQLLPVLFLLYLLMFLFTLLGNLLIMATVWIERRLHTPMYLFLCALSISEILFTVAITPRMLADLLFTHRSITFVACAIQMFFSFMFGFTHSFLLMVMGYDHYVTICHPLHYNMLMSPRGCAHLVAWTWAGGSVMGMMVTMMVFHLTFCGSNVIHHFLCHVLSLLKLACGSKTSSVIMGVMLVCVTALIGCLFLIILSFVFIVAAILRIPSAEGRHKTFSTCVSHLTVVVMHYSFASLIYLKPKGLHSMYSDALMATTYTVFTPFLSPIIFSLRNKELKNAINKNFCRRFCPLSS
How it was run: as §1

OR10H4 (Homo sapiens) = target: T12, OR10H4 (Homo sapiens) (UniProt Q8NGA5)
T12 sequence (whole entry): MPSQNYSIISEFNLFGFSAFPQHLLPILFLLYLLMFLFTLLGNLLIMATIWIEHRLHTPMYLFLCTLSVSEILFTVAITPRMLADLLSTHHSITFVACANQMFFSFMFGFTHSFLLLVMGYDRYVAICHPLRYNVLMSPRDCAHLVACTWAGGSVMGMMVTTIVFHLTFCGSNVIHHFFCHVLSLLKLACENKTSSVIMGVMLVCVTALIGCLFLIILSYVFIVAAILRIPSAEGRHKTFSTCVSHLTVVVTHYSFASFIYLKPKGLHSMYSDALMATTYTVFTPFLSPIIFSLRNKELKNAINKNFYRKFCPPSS
How it was run: as §1

OR10H5 (Homo sapiens) = target: T13, OR10H5 (Homo sapiens) (UniProt Q8NGA6)
T13 sequence (whole entry): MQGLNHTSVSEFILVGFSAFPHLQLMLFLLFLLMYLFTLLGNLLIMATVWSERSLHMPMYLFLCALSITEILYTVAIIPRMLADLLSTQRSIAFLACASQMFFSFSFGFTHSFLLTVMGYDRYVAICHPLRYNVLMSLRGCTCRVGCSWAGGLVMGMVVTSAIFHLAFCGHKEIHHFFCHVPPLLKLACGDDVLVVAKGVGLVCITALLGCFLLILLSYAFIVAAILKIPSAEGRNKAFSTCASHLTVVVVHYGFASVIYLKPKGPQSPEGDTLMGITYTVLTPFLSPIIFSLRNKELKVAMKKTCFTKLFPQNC
How it was run: as §1

OR10J1 (Homo sapiens) = target: T14, OR10J1 (Homo sapiens) (UniProt P30954)
T14 sequence (whole entry): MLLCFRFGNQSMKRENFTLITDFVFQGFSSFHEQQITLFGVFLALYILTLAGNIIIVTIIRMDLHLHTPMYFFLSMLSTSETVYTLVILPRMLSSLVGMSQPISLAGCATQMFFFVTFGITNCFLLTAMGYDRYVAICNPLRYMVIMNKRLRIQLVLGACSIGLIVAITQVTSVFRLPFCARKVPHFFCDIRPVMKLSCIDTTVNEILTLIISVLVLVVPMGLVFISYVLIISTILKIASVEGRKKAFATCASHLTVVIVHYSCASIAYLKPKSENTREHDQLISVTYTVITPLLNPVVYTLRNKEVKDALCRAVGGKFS
How it was run: as §1

OR10J3 (Homo sapiens) = target: T15, OR10J3 (Homo sapiens) (UniProt Q5JRS4)
T15 sequence (whole entry): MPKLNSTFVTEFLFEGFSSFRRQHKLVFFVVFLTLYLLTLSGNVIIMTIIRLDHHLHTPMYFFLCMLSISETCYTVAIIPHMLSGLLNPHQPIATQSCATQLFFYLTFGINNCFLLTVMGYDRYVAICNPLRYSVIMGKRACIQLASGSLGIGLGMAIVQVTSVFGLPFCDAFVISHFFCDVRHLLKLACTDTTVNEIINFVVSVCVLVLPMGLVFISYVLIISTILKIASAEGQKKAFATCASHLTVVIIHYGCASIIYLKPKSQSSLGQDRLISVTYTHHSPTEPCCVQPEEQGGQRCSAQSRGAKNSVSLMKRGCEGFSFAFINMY
How it was run: as §1

OR10K1 (Homo sapiens) = target: T16, OR10K1 (Homo sapiens) (UniProt Q8NGX5)
T16 sequence (whole entry): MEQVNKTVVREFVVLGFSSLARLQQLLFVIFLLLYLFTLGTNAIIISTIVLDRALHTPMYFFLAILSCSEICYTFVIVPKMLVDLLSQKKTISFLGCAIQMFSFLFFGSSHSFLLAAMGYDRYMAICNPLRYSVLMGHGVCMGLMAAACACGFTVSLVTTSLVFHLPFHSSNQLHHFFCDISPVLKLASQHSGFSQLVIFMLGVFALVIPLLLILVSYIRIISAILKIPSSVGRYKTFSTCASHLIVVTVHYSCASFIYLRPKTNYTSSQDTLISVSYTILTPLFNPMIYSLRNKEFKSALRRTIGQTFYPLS
How it was run: as §1

OR10P1 (Homo sapiens) = target: T17, OR10P1 (Homo sapiens) (UniProt Q8NGE3)
T17 sequence (whole entry): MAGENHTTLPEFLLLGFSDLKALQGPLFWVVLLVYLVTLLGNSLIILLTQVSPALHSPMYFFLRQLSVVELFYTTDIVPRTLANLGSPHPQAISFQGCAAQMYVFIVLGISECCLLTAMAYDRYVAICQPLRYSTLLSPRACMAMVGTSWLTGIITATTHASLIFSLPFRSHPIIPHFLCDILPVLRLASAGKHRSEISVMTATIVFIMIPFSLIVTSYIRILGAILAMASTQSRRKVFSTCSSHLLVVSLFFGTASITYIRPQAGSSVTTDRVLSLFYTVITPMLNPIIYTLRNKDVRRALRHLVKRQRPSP
How it was run: as §1

OR10Q1 (Homo sapiens) = target: T18, OR10Q1 (Homo sapiens) (UniProt Q8NGQ4)
T18 sequence (whole entry): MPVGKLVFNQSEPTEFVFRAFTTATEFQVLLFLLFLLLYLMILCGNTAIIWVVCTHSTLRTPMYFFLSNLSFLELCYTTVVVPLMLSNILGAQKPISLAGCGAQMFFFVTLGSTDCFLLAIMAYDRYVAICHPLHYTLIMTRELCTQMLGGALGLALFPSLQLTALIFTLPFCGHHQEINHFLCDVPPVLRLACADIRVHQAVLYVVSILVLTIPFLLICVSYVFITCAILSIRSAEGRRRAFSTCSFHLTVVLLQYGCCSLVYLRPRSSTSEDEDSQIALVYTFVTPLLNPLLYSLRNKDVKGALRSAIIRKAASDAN
How it was run: as §1

Measured: odorant receptor agonist call

CCCCC(=O)O
inactive: OR10J5 (Homo sapiens)

CC1=NC(C)C(C)S1 (stereo not given)
inactive: all assays above

CC(=O)OCC=C(C)C
inactive: OR10J5 (Homo sapiens)
